Reference: PubChem BioAssay AID504519 (The Scripps Research Institute Molecular Screening Center, 2011)
The source made the active and inactive calls.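 How the source made its calls: active means labelling ratio, compound over solvent, at most 0.5 for PAFAH2 while all off-target serine hydrolases stay above 0.5; inactive means the rest.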

Key:
Experiment in all cases: proteome-wide serine hydrolase selectivity in cells, late-stage follow-up, selectivity assay for PAFAH2 inhibitor project, LC-MS, SILAC, BW5147 murine T cells (AID 504519)
[1] = tested on: AADACL1; details: SILAC ABPP LC-MS/MS ratio, stronger effect = lower value
Summary of the method: (§1)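 Material – murine T-cell hybridoma line derived from BW5147, SILAC-labeled (light or heavy) · Probe or stimulus – FP-biotin probe on lysates · Doses – test compound on light cells, DMSO vehicle on heavy cells, in situ · Measured by – MudPIT LC/LC-MS/MS after biotin enrichment · Read-out – Per-protein light/heavy peptide intensity ratio, 1 meaning no inhibition · Controls – heavy DMSO-treated cells as reference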

[2] = tested on: ABHD10; details: SILAC ABPP LC-MS/MS ratio, stronger effect = lower value
Summary of the method: as §1

[3] = tested on: ABHD11; details: SILAC ABPP LC-MS/MS ratio, stronger effect = lower value
Summary of the method: as §1

[4] = tested on: ABHD12; details: SILAC ABPP LC-MS/MS ratio, stronger effect = lower value
Summary of the method: as §1

[5] = tested on: ABHD13; details: SILAC ABPP LC-MS/MS ratio, stronger effect = lower value
Summary of the method: as §1

[6] = tested on: ABHD6; details: SILAC ABPP LC-MS/MS ratio, stronger effect = lower value
Summary of the method: as §1

[7] = tested on: ACOT1; details: SILAC ABPP LC-MS/MS ratio, stronger effect = lower value
Summary of the method: as §1

[8] = tested on: ACOT2; details: SILAC ABPP LC-MS/MS ratio, stronger effect = lower value
Summary of the method: as §1

[9] = tested on: ACOT7; details: SILAC ABPP LC-MS/MS ratio, stronger effect = lower value
Summary of the method: as §1

[10] = tested on: APEH; details: SILAC ABPP LC-MS/MS ratio, stronger effect = lower value
Summary of the method: as §1

[11] = tested on: BAT5; details: SILAC ABPP LC-MS/MS ratio, stronger effect = lower value
Summary of the method: as §1

[12] = tested on: CTSA; details: SILAC ABPP LC-MS/MS ratio, stronger effect = lower value
Summary of the method: as §1

[13] = tested on: DDHD1; details: SILAC ABPP LC-MS/MS ratio, stronger effect = lower value
Summary of the method: as §1

[14] = tested on: DPP4; details: SILAC ABPP LC-MS/MS ratio, stronger effect = lower value
Summary of the method: as §1

[15] = tested on: DPP7; details: SILAC ABPP LC-MS/MS ratio, stronger effect = lower value
Summary of the method: as §1

[16] = tested on: DPP8; details: SILAC ABPP LC-MS/MS ratio, stronger effect = lower value
Summary of the method: as §1

[17] = tested on: DPP9; details: SILAC ABPP LC-MS/MS ratio, stronger effect = lower value
Summary of the method: as §1

[18] = tested on: ESD; details: SILAC ABPP LC-MS/MS ratio, stronger effect = lower value
Summary of the method: as §1

[19] = tested on: FAAH; details: SILAC ABPP LC-MS/MS ratio, stronger effect = lower value
Summary of the method: as §1

[20] = tested on: FAM108A; details: SILAC ABPP LC-MS/MS ratio, stronger effect = lower value
Summary of the method: as §1

[21] = tested on: FAM108B1; details: SILAC ABPP LC-MS/MS ratio, stronger effect = lower value
Summary of the method: as §1

[22] = tested on: FAM108C; details: SILAC ABPP LC-MS/MS ratio, stronger effect = lower value
Summary of the method: as §1

[23] = tested on: FASN; details: SILAC ABPP LC-MS/MS ratio, stronger effect = lower value
Summary of the method: as §1

[24] = tested on: IAH1; details: SILAC ABPP LC-MS/MS ratio, stronger effect = lower value
Summary of the method: as §1

[25] = tested on: LACTB; details: SILAC ABPP LC-MS/MS ratio, stronger effect = lower value
Summary of the method: as §1

[26] = tested on: LIPA; details: SILAC ABPP LC-MS/MS ratio, stronger effect = lower value
Summary of the method: as §1

[27] = tested on: LYPLA1; details: SILAC ABPP LC-MS/MS ratio, stronger effect = lower value
Summary of the method: as §1

[28] = tested on: LYPLA2; details: SILAC ABPP LC-MS/MS ratio, stronger effect = lower value
Summary of the method: as §1

[29] = tested on: LYPLA3; details: SILAC ABPP LC-MS/MS ratio, stronger effect = lower value
Summary of the method: as §1

[30] = tested on: PAFAH1B2; details: SILAC ABPP LC-MS/MS ratio, stronger effect = lower value
Summary of the method: as §1

[31] = tested on: PAFAH1B3; details: SILAC ABPP LC-MS/MS ratio, stronger effect = lower value
Summary of the method: as §1

[32] = tested on: PARL; details: SILAC ABPP LC-MS/MS ratio, stronger effect = lower value
Summary of the method: as §1

[33] = tested on: PLA2G6; details: SILAC ABPP LC-MS/MS ratio, stronger effect = lower value
Summary of the method: as §1

[34] = tested on: PNPLA6; details: SILAC ABPP LC-MS/MS ratio, stronger effect = lower value
Summary of the method: as §1

[35] = tested on: PNPLA7; details: SILAC ABPP LC-MS/MS ratio, stronger effect = lower value
Summary of the method: as §1

[36] = tested on: PPME1; details: SILAC ABPP LC-MS/MS ratio, stronger effect = lower value
Summary of the method: as §1

[37] = tested on: PRCP; details: SILAC ABPP LC-MS/MS ratio, stronger effect = lower value
Summary of the method: as §1

[38] = tested on: PREPL; details: SILAC ABPP LC-MS/MS ratio, stronger effect = lower value
Summary of the method: as §1

[39] = target: Platelet-activating factor acetylhydrolase 2, cytoplasmic (Mus musculus) (UniProt Q8VDG7); details: SILAC ABPP LC-MS/MS ratio, PAFAH2, stronger effect = lower value
Summary of the method: as §1

[40] = target: Prolyl endopeptidase (Mus musculus) (UniProt Q9QUR6); details: SILAC ABPP LC-MS/MS ratio, PREP, stronger effect = lower value
Summary of the method: as §1

[41] = tested on: SERHL; details: SILAC ABPP LC-MS/MS ratio, stronger effect = lower value
Summary of the method: as §1

[42] = tested on: SIAE; details: SILAC ABPP LC-MS/MS ratio, stronger effect = lower value
Summary of the method: as §1

Sequence of Platelet-activating factor acetylhydrolase 2, cytoplasmic (Mus musculus) (Q8VDG7 whole entry, looked up): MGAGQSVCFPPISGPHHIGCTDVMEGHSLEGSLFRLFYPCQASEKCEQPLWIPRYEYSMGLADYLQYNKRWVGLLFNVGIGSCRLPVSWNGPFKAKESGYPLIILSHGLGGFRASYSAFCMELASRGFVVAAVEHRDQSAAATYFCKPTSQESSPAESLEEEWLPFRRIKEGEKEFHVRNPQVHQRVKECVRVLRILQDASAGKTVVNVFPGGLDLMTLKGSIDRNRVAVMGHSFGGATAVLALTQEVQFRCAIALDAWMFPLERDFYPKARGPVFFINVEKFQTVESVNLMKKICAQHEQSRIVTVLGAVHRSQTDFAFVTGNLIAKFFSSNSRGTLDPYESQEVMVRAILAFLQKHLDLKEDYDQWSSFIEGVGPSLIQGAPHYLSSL
Sequence of Prolyl endopeptidase (Mus musculus) (Q9QUR6 whole entry, looked up): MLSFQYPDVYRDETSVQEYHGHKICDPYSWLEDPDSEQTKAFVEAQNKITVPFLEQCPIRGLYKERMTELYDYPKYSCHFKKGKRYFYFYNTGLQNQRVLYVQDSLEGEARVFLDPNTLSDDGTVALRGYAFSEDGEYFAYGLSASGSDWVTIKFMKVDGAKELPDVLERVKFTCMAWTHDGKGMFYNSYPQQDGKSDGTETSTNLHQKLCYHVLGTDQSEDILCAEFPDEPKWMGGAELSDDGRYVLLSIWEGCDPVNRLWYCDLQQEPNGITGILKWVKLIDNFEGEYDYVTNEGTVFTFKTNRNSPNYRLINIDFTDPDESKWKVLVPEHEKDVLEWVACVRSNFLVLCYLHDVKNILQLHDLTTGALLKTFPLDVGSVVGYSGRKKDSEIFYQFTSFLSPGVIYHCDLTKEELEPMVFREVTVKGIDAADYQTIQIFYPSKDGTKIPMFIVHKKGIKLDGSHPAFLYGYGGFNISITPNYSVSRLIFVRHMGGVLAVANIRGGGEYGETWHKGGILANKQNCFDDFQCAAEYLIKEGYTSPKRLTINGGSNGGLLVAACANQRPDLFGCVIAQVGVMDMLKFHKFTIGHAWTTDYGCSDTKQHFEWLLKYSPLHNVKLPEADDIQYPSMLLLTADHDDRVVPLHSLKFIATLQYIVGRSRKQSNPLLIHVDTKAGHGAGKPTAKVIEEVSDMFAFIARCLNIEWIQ

SILAC ratio inhibitor/DMSO [1]: 1.3 (inactive)
SILAC ratio inhibitor/DMSO [2]: 1.4 (inactive)
SILAC ratio inhibitor/DMSO [3]: 1.4 (inactive)
SILAC ratio inhibitor/DMSO [4]: 1.3 (inactive)
SILAC ratio inhibitor/DMSO [5]: 1.2 (inactive)
SILAC ratio inhibitor/DMSO [6]: 0.59 (inactive)
SILAC ratio inhibitor/DMSO [7]: 1.2 (inactive)
SILAC ratio inhibitor/DMSO [8]: 1.2 (inactive)
SILAC ratio inhibitor/DMSO [9]: 1.2 (inactive)
SILAC ratio inhibitor/DMSO [10]: 1 (inactive)
SILAC ratio inhibitor/DMSO [11]: 1.3 (inactive)
SILAC ratio inhibitor/DMSO [12]: 1.1 (inactive)
SILAC ratio inhibitor/DMSO [13]: 1.4 (inactive)
SILAC ratio inhibitor/DMSO [14]: 1.2 (inactive)
SILAC ratio inhibitor/DMSO [15]: 1.2 (inactive)
SILAC ratio inhibitor/DMSO [16]: 1.3 (inactive)
SILAC ratio inhibitor/DMSO [17]: 1.3 (inactive)
SILAC ratio inhibitor/DMSO [18]: 1 (inactive)
SILAC ratio inhibitor/DMSO [19]: 1.3 (inactive)
SILAC ratio inhibitor/DMSO [20]: 1.1 (inactive)
SILAC ratio inhibitor/DMSO [21]: 1.2 (inactive)
SILAC ratio inhibitor/DMSO [22]: 1.3 (inactive)
SILAC ratio inhibitor/DMSO [23]: 1.3 (inactive)
SILAC ratio inhibitor/DMSO [24]: 1.2 (inactive)
SILAC ratio inhibitor/DMSO [25]: 1.3 (inactive)
SILAC ratio inhibitor/DMSO [26]: 1.6 (inactive)
SILAC ratio inhibitor/DMSO [27]: 1.3 (inactive)
SILAC ratio inhibitor/DMSO [28]: 1.4 (inactive)
SILAC ratio inhibitor/DMSO [29]: 1.3 (inactive)
SILAC ratio inhibitor/DMSO [30]: 1.2 (inactive)
SILAC ratio inhibitor/DMSO [31]: 1.3 (inactive)
SILAC ratio inhibitor/DMSO [32]: 1.2 (inactive)
SILAC ratio inhibitor/DMSO [33]: 0.91 (inactive)
SILAC ratio inhibitor/DMSO [34]: 1.6 (inactive)
SILAC ratio inhibitor/DMSO [35]: 1.6 (inactive)
SILAC ratio inhibitor/DMSO [36]: 1.2 (inactive)
SILAC ratio inhibitor/DMSO [37]: 1.4 (inactive)
SILAC ratio inhibitor/DMSO [38]: 1.3 (inactive)
SILAC ratio inhibitor/DMSO [39]: 0
SILAC ratio inhibitor/DMSO [40]: 1.3 (inactive)
SILAC ratio inhibitor/DMSO [41]: 1.1 (inactive)
SILAC ratio inhibitor/DMSO [42]: 1.3 (inactive)
Compound: O=C(N1CCCC1)n1ncc(-c2ccc(-c3ccccc3)cc2)n1
